T cruzi growth-1: inhibitors of T. cruzi proliferation | T. cruzi beta-gal in NIH3T3, GalScreen luminescence, 90 h | AID 624255 | 5.9% of 77,000 active | inhibition, % at 8.34 µM;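 active = mean inhibition above about 93%, with at least 55% of replicates each passing it, limit read from the data, passing the limit was not always enough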
IDH1 R132H inh: IDH1 R132H (human) inhibition; inhibition, % at 10 µM; IDH1 R132H reductase, diaphorase/resazurin fluorescence, 60 min; 0.18% of 70,000 active; O75874; AID 624101; in the data active = inhibition above about 34%;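 note: 0% = DMSO and 100% = no enzyme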
Target sequence (O75874 whole entry R132H): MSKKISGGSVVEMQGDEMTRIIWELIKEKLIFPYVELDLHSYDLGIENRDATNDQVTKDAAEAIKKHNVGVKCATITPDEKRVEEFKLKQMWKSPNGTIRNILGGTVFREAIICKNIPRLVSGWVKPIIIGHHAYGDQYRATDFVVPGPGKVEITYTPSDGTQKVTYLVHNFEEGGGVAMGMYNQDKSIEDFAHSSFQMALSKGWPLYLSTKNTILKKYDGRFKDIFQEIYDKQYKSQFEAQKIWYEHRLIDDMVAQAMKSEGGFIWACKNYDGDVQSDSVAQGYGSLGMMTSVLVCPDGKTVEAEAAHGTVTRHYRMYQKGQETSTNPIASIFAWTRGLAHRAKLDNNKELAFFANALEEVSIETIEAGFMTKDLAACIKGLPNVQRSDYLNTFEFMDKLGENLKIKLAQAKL
GASC1 inh: blocks human GASC-1 (KDM4C) demethylase activity; Q9H3R0; GST-KDM4C 2-372, H3K9me3 peptide, LANCE TR-FRET; inhibition, % at 12.5 µM; 0.15% of 96,000 active; AID 720574;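 active = mean replicate inhibition above about 25%, with at least 55% of replicates also reaching it, limit read from the data, passing the limit was not always enough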
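Test system: N-terminal GST-fused human GASC-1 (KDM4C) fragment, residues 2-372; quantity: GASC-1 enzyme at 10 nM final in reaction; dosing: single dose; schedule: 30 min demethylation and 1 h detection at room temperature; signal: LANCE TR-FRET, excitation 340 nm, emissions 618 and 671 nm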
T cruzi growth-2: Trypanosoma cruzi proliferation inhibition | shares compounds with T cruzi growth-1 | 72% of 5,600 active | inhibition, % at 8.35 µM | T. cruzi beta-gal in NIH3T3, GalScreen luminescence, 90 h;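 active = mean replicate inhibition above about 95% and at least 55% of replicates individually reaching it, limit read from the data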
T cruzi growth-3: Trypanosoma cruzi proliferation inhibition. AID 651740. shares compounds with T cruzi growth-1. 21% of 5,600 active. T. cruzi beta-gal in NIH3T3, GalScreen luminescence, 90 h. inhibition, % at 2.09 µM;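 active = mean inhibition above about 95%, with at least 55% of replicates also reaching it, limit read from the data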;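 note: plate controls were neutral control median for no effect and positive control median for full effect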
NIH3T3 tox: kills mouse NIH/3T3 fibroblasts; 14% of 5,600 active; NIH/3T3 viability, CellTiter-Glo ATP luminescence, 90 h; AID 651742; shares compounds with T cruzi growth-1; cytotoxicity (signal decrease), % at 8.35 µM;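 active = mean signal decrease across replicates above about 35% based on untreated-well scatter, with enough replicates individually passing, limit read from the data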;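 note: 0% = median of neutral control wells and 100% = median of positive control wells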
3T3 cytotox 2: NIH/3T3 (mouse) viability loss. shares compounds with T cruzi growth-1. NIH/3T3 viability, CellTiter-Glo ATP luminescence, 90 h. inhibition, % at 24.9 µM. 56% of 5,600 active;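 active = mean loss of cell viability signal at or above a set limit, and enough replicates individually reaching it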;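 note: 0% = median of neutral control wells and 100% = median of positive control wells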
The depositor's hits bear a star; · = no result given. This excerpt belongs to a sample that is enriched for hits.

SMILES	T cruzi growth-1	IDH1 R132H inh	GASC1 inh	T cruzi growth-2	T cruzi growth-3	NIH3T3 tox	3T3 cytotox 2
C=CCN1CCC23c4c5ccc(O)c4OC2C(=O)CCC3(O)C1C5 (stereo not drawn)	·	-2.5	·	·	·	·	·
N#Cc1cccc(-c2ccc([C@H]3[C@H](CO)N4CCCCN(C(=O)Cc5ccncc5)C[C@@H]34)cc2)c1	118.4*	·	2.1	99.9*	82.1	15.1	51.9*
C=C1[C@@H](C)[C@H]2[C@H](Cc3ccccc3)NC(=O)[C@]23[C@H](OC(C)=O)C=C[C@](C)(O)C(=O)[C@@H](C)C/C=C/[C@H]3[C@@H]1O	·	0.5	·	·	·	·	·
N#Cc1cccc(-c2ccc([C@@H]3[C@@H](CO)N4CCCCN(C(=O)Cc5ccncc5)C[C@@H]34)cc2)c1	66.3	·	-0.6	·	·	·	·
COc1ccc(C#Cc2ccc([C@@H]3[C@@H](CO)N4CCCCN(C(=O)Cc5ccncc5)C[C@H]34)cc2)cc1	110.6*	·	0.3	106.7*	80.7	31.3	105.8*
COC(=O)C[C@H]1CC[C@@H]2NC[C@H](O)COC[C@H]2O1	105.3*	·	-0.7	15.3	18.0	-7.1	15.9
N#Cc1cccc(-c2ccc([C@@H]3[C@H]4CN(C(=O)Cc5ccncc5)CCCCN4[C@H]3CO)cc2)c1	108.1*	·	-1.2	73.8	3.2	6.6	12.7
COC(=O)[C@@H]1[C@@H](CO)[C@@H]2Cn3c(ccc(-c4ccccc4)c3=O)[C@H]1N2C(=O)c1ccccc1F	77.3	·	-1.9	·	·	·	·
COC1CC(OC2C(C)OC(OC3C(C)OC(OC4C(C)OC(O[C@H]5CC[C@@]6(C)C(=CC[C@]7(O)C6CC(OC(=O)c6ccccc6)[C@@]6(C)[C@]7(O)CC[C@@]6(O)C(C)=O)C5)CC4OC)CC3OC)CC2OC)OC(C)C1O (stereo partly drawn)	·	0.5	·	·	·	·	·
COc1ccc(CN2CCN(CCO)CC2)c(OC)c1C	·	0.2	·	·	·	·	·
N#Cc1cccc(-c2ccc([C@@H]3[C@H](CO)N4CCCCN(C(=O)Cc5ccncc5)C[C@@H]34)cc2)c1	92.3	·	0.2	·	·	·	·
O=C(Cc1ccccn1)N1CCCCN2[C@H](C1)[C@H](c1ccc(Br)cc1)[C@@H]2CO	2.3	·	-0.6	·	·	·	·
CO[C@H]1[C@H](O)[C@H](O[C@H]2CC[C@]3(C)C4CC[C@]5(C)[C@H](C6=CC(=O)OC6)CC[C@]5(O)C4CC[C@@H]3C2)O[C@@H](C)[C@@H]1O[C@@H]1O[C@H](CO[C@@H]2O[C@H](CO)[C@@H](O)[C@H](O)[C@H]2O)[C@@H](O)[C@H](O)[C@H]1O (stereo partly drawn)	·	0.1	·	·	·	·	·
N#Cc1ccc(-c2ccc([C@H]3[C@H]4CN(C(=O)Cc5ccccc5)CCCCN4[C@H]3CO)cc2)cc1	46.3	·	-3.6	·	·	·	·
O=C(NC(=O)c1ccccc1Cl)Nc1ccc2c(c1)S(=O)(=O)C=C2	·	-1.7	·	·	·	·	·
COc1ccc([C@H]2Oc3c(I)c(OC)cc(OC)c3C[C@@H]2O)cc1OC	·	-0.1	·	·	·	·	·

Assay outcomes: PubChem, Broad Institute
